# Assay results collected from several papers.
# Compare with care: the assays were run in different laboratories.
# NT5E: 5'-nucleotidase (NT5E, Homo sapiens, UniProt P21589)
Compound,target,effect on,mode,technique,tested at,measurement,value
CCCCC(=O)Nc1ccc(-c2ccc3ncn(CCC)c(=O)c3c2)cn1,"Phosphatidylinositol 4-kinase beta (PI4KB, Homo sapiens, UniProt Q9UBF8)",binding,,competition with immobilised ligand,0.5 µM,remaining binding,53%
COc1ccc2oc(-c3ccc4nc(N)oc4c3)c/c(=N\c3ccccc3NC(=O)CCN)c2c1,"Platelet-derived growth factor receptor alpha (PDGFRA, Homo sapiens, UniProt P16234)",binding,,,1 µM,remaining binding,103%
O=C(NS(=O)(=O)c1ccc(C(F)(F)F)cc1)c1cc2ccccc2n1Cc1ccc(Br)c2ccccc12,"Xanthine dehydrogenase/oxidase (XDH, Bos taurus, UniProt P80457)",enzyme activity,inhibitor,absorbance,10 µM,inhibition,17.2%
C1=C/COCc2cc(ccc2OCCN2CCCC2)Nc2nccc(n2)-c2cccc(c2)COC/1,"Cyclin-dependent kinase 13 (CDK13, Homo sapiens, UniProt Q14004)",cell-free assay,,,0.1 µM,remaining signal,60%
Cc1cc(-c2ccccc2)c(C#N)c(SCC(=O)Nc2nccs2)n1,NT5E,enzyme activity,inhibitor,HPLC,10 µM,inhibition,91%
NC/C(=C\F)COc1cccc(Cn2c(=S)[nH]c(=O)c3[nH]cnc32)c1,"Lactoperoxidase (LPO, Bos taurus, UniProt P80025)",enzyme activity,inhibitor,,2.5 µM,remaining activity,81.1%
N#Cc1c(C(F)(F)F)cc(-c2ccccc2)nc1SCC(=O)Nc1cccnc1,NT5E,enzyme activity,inhibitor,,10 µM,inhibition,40%
CC(=O)ON=C1C=CC(=C(C#N)c2ccccc2)C=C1,"Dual specificity tyrosine-phosphorylation-regulated kinase 1A (Dyrk1a, Rattus norvegicus, UniProt Q63470)",enzyme activity,inhibitor,ADP detection,2 µM,activity vs control,87%
